Most compounds without a hit are left out; they make up all but 2.3% or so of the library.
ABHD4 inh = ABHD4 inhibitors, primary screen, biochemical, fluorescence polarization, mouse; purified mABHD4, FP-Rh probe fluorescence polarization; AID 720543, 2013; inhibition, % at 8.92 µM; 370,000 tested, 0.54% active;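 active = inhibition exceeding the mean over every tested compound plus 3 SD, cut at about 30% in these data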;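 note: 0% = plate median of compound wells and 100% = S159A mutant with DMSO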
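assay system = mABHD4 protein | compound dosing = single nominal dose of 8.92 µM, 0.89% DMSO final | read-out basis = percent inhibition of probe binding, normalized to plate controls | schedule = Enzyme–compound pre-incubation 45 min, then probe 60 min, both 25 °C | detection = fluorescence polarization, excitation 525 nm, emission 598 nm, BODIPY TMR filters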
HTRA1 inhibitor = HTRA1 serine protease inhibitors, primary screen, biochemical, fluorescence polarization, HTS; 340,000 tested, 0.5% active; recombinant HTRA1, FP-rhodamine activity-based probe; inhibition, % at 5.96 µM; Q92743; in the data active = inhibition above about 36%;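 note: 0% = enzyme with DMSO and 100% = wells lacking enzyme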
TCR-CD3 inh = inhibitors of human TCR-CD3 interaction, primary screen, biochemical, fluorescence, TAMRA-labeled TCR probe; 360,000 tested, 0.37% active; inhibition, % at 9.4 µM;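 note: recombinant mutant TCR 2C K166C tagged with TAMRA read by polarization; 0% = receptor in buffer alone and 100% = receptor with positive control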
pPAFAH FP inh = pPAFAH enzyme inhibitors, primary screen, biochemical, fluorescence polarization, human | inhibition, % at 3.39 µM | 330,000 tested, 1.5% active | recombinant pPAFAH, FP-rhodamine probe fluorescence polarization | Platelet-activating factor acetylhydrolase (Homo sapiens), Q13093 | AID 463082, 2010;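 active = inhibition above the mean inhibition across the screen plus 3 SD, cut at about 25% in these data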;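 note: inhibitors block binding of the rhodamine activity-based probe so polarization drops; 0% = enzyme with DMSO and 100% = wells lacking pPAFAH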
Target sequence (Q13093 whole entry, looked up): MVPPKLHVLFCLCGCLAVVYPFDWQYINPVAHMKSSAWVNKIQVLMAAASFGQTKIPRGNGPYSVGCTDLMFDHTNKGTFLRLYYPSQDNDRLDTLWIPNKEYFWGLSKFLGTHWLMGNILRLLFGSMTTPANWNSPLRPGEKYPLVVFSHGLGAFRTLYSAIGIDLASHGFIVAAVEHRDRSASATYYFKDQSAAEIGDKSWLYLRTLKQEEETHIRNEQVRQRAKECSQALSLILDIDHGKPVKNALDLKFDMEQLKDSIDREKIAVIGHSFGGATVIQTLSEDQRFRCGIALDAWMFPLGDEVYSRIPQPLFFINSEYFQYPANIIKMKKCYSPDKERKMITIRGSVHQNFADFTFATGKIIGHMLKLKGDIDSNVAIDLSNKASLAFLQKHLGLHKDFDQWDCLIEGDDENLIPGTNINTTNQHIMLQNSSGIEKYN
SIAE primary = human SIAE inhibitors, primary screen, biochemical, fluorescence polarization, FP-Rh probe, 1536-well HTS | SIAE FP-Rh probe binding | 370,000 tested, 0.69% active | Sialate O-acetylesterase (Homo sapiens), Q9HAT2 | inhibition, % at 9.66 µM;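 active = inhibition above a cutoff: mean of compounds within the control limits plus 3 SD of those, cut at about 17% in these data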;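 note: 0% = plate median of compound wells and 100% = probe without SIAE protein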
HTRA1 conf = HTRA1 protease inhibitors, retest, confirmation, biochemical, fluorescence polarization; recombinant HTRA1, FP-rhodamine activity-based probe; shares compounds with HTRA1 inhibitor; 1,600 tested, 66% active; inhibition, % at 5.96 µM;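 active = mean inhibition over three repeats above a set limit taken from the earlier primary screen, cut at about 37% in these data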;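 note: 0% = HTRA1 with DMSO and 100% = wells lacking HTRA1; inhibitors block probe binding so polarization drops and inhibition rises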
BSA probe FL = compounds interfering with TAMRA-BSA probe, counter-screen for TCR-CD3 interaction inhibitor project, biochemical, fluorescence, TAMRA-labeled BSA | 1,200 tested, 10% active | shares compounds with TCR-CD3 inh | TAMRA-labeled BSA probe fluorescence counterscreen | inhibition, % at 9.4 µM | AID 652035, 2013; in the data active = inhibition above about 23%;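 note: 0% = buffer low control and 100% = reference high control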
TCR-CD3 conf = TCR-CD3 interaction inhibitors, retest, confirmation, biochemical, fluorescence, TAMRA-labeled TCR probe. shares compounds with TCR-CD3 inh. TAMRA-labeled TCR probe fluorescence binding assay. inhibition, % at 9.4 µM. 1,200 tested, 48% active. AID 652036, 2013
ABHD4 confirm = ABHD4 inhibitors, retest, confirmation, biochemical, fluorescence polarization, mouse. shares compounds with ABHD4 inh. purified mABHD4, FP-Rh probe fluorescence polarization. inhibition, % at 8.92 µM. 1,800 tested, 55% active;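 active = mean inhibition across replicates above the hit cutoff set in the primary screen, cut at about 30% in these data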;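 note: 0% = wild-type ABHD4 with DMSO and 100% = catalytically dead S159A mutant with DMSO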
* hit, by the source's call; x = not tested or not shown. Cut-off read from the data, not from the text of the source, unless noted: active = inhibition above about 19%; inactive = the rest.

SMILES	ABHD4 inh	HTRA1 inhibitor	TCR-CD3 inh	pPAFAH FP inh	SIAE primary	HTRA1 conf	ABHD4 confirm	others
O=C1C=C(c2c(O)ccc3ccccc23)c2ccccc2C1=O	52*	46*	4	x	8	48*	55*
Oc1cccc(/C=N/NC(=S)Nc2cccnc2)c1O	31*	42*	0	16	14	24	25
CCCCCCCCCCCCCCCC[n+]1ccccc1	54*	70*	5	x	1	77*	50*
O=C(CSc1nc2ccccc2c(=O)n1CC1CCCO1)NCC1CCCO1 (stereo not drawn)	-2	-3	-3	-4	1	x	x
CN(C)CC(c1ccc(O)cc1)C1(O)CCCCC1 (stereo not drawn)	2	x	x	x	-3	x	x
O=C(O)CN1CCN(Cc2ccccc2Cl)C1=O	5	-2	-4	1	-6	x	x
CCCCCCCCCCCCCCCC[n+]1ccc(C(N)=O)cc1	41*	73*	5	13	10	76*	88*
CCn1c(SCC(=O)c2ccc(O)c(O)c2)nnc1-c1ccccc1OC	25	38*	29*	29*	5	44*	x	BSA probe FL=-1;TCR-CD3 conf=31*
COc1ccc(NC(=O)C2(C)Cc3c(-c4cccc(C(N)=O)c4)ccnc3O2)cc1 (stereo not drawn)	-1	x	-6	x	0	x	x
COc1ccc(S(=O)(=O)NCc2ccc3c(c2)cc(C)n3C)cc1	47*	40*	35*	13	18*	0	15	BSA probe FL=25*;TCR-CD3 conf=28*
COc1cccc(/C=C2\SC(=S)N(CCC(=O)NNC(=O)c3ccccc3OC)C2=O)c1	3	39*	41*	8	5	33	x	BSA probe FL=1;TCR-CD3 conf=22*
Cc1cc(=O)c2c(o1)C(=O)c1occc1C2=O	58*	46*	9	x	5	15	61*
CC[C@H](CCCc1ccccc1OC)CCS(=O)(=O)N(C)C	-1	x	x	x	-2	x	x
O=C(Cc1nnc(NC(=O)c2ccccc2)s1)N/N=C/c1cccc(O)c1	-11	-3	10	1	-42	x	x
Cc1ccc(NC(=O)OC2CC3CC2[C@H]2CCCCN2C3)cc1C (stereo partly drawn)	-1	x	x	x	3	x	x
C=CCNC(=S)N(C)[C@H]1C[C@H]2c3[nH]c4cccc(-c5cccc(F)c5)c4c3CCN2C(=O)[C@H]1[C@H](C)O	-4	x	x	x	17	x	x
O=C(COc1ccc(S(=O)(=O)Nc2ccccc2)cc1)NCc1ccccn1	-3	-3	2	x	1	x	x
CN(C)CCNC(=O)c1cccc(-c2cc(NC=O)c3ncc(-c4cccc(C(F)(F)F)c4)n3c2)c1	-5	x	-2	x	-5	x	x
O=C(NNC(=O)c1ccccc1O)c1ccc(Cl)c(S(=O)(=O)N2CCc3ccccc32)c1	-26	50*	28*	30*	-1	50*	x	BSA probe FL=-6;TCR-CD3 conf=16
CCOC(=O)C1(Cc2ccccc2)CCN(Cc2ccnc3ccccc23)CC1	-6	x	x	x	2	x	x
N#C/C(N=Nc1ccccc1O)=N\Nc1ccccc1O	67*	68*	-8	20	4	71*	110*
C=CCN1[C@H](Cc2ccccc2)COc2cccc(N3CCSCC3)c2S1(=O)=O	-4	x	x	x	-3	x	x
Nc1ccc(N=Nc2ccccc2)c2cccnc12	30*	43*	8	28*	5	44*	55*
CCOC(=O)C1=NOC(C(C)=O)(C(=O)N2CCOCC2)C1 (stereo not drawn)	-1	x	x	x	-3	x	x
O=C1NC(=Nc2ccccc2Cl)S/C1=C\c1cccc([N+](=O)[O-])c1O	53*	55*	-8	34*	2	58*	60*
SMILES	ABHD4 inh	HTRA1 inhibitor	TCR-CD3 inh	pPAFAH FP inh	SIAE primary	HTRA1 conf	ABHD4 confirm	others
COC(=O)[C@]12C[C@H](CC(=O)N3CCN(C(=O)c4ccco4)CC3)C(=O)N(Cc3cccc4ccccc34)C1=C[C@H](C(C)(C)C)O[C@@H]2C	-6	x	x	x	-8	x	x
O=c1cc(-c2ccc(O)c(O)c2)oc2ccc3ccccc3c12	23	69*	56*	x	4	70*	x	BSA probe FL=-6;TCR-CD3 conf=48*
O=c1oc(-c2ccc(O)c(O)c2)cc2cc(O)cc(O)c12	51*	56*	18	10	12	124*	36*
COc1ccccc1N1CCN(/N=C/c2cccc(O)c2)CC1	5	-2	2	4	4	x	x
Nn1c(SCC(=O)Nc2ccc(Br)cn2)nnc1-c1n[nH]c2c1CCC2	3	x	x	x	3	x	x
COc1ccc(-c2nnc(-c3cccs3)o2)cc1OC	2	2	-3	2	0	x	x
Oc1ccc(-c2csc(Nc3ncccn3)n2)cc1O	14	54*	32*	x	-2	59*	x	BSA probe FL=-19;TCR-CD3 conf=17
CCOC(=O)c1ccc2c(c1)C1C=CCC1C(C(=O)OCC)N2 (stereo not drawn)	35*	44*	-3	28*	13	54*	45*
CN(Cc1cc(Cl)cc(Cl)c1O)Cc1c(O)ccc2ccccc12	30*	52*	-6	x	5	62*	18
CCOc1ccc2noc3c2c1C(=O)c1ccccc1-3	58*	49*	11	21	17*	31	19
O=C(N1CCN(c2ccccn2)CC1)C(Cl)(Cl)Cl	-3	-4	1	-6	-1	x	x
CC[C@H](CCCc1ccc(F)cc1)CN(Cc1ccc(OC)cc1)S(=O)(=O)c1ccc(C)cc1	0	x	x	x	0	x	x
N#CC1=C2N=C(N)c3c(sc4c3CCCCC4)N2C2=C(C(=O)CCC2)C1c1ccccc1 (stereo not drawn)	32*	40*	2	30*	11	9	-26
Cc1cccc(C)c1N1C(=O)c2ccccc2NC(=O)C1C(=O)NCCOc1ccccc1 (stereo not drawn)	10	x	12	x	-1	x	x
O=C(O)c1ccc(CSc2nnnn2-c2ccc(F)cc2)cc1	-2	-1	6	2	-6	x	x
COC(=O)C1=C(C)N(Cc2ccc(C(F)(F)F)cc2)C(=NCc2ccc(C(F)(F)F)cc2)NC1c1ccc(F)cc1 (stereo not drawn)	26	x	-2	x	0	x	x
